Laboratory results from publication PMC4805660 (Theranostics, 2016).
Counter-ions that a name gives are not always drawn.

How the values were obtained:
Type in all cases: in vivo, NMRI nu/nu mice
[1] = system: MPC-mCherry tumors; test: Renal; conditions: for DAred, reduction of renal dopamine excretion [14-28 days pci] / NEred, reduction of renal norepinephrine excretion [14-28 days pci] / NMNred, reduction of renal normetanephrine excretion [14-28 days pci]: doxorubicin 6.9 µmol/kg, AN-238 0.2 µmol/kg, [^177Lu]Lu-DOTATATE 80 MBq/animal, urine LC-MS/MS, compared to control, mean ± SEM
[2] = system: MPC-mCherry tumors; test: ^177Lu activity in MPC-mCherry tumors after treatment, monitored by PLI; conditions: not decay-corrected, 80 MBq/animal
Procedure, shortened: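 Radioligand was made by heating [177Lu]LuCl3 (pH 5.2, NH4OAc) with 14 nmol peptide at 90 °C for 20 min, giving >97% HPLC radiochemical purity. 80 MBq (1.2 nmol)/mouse was given by tail vein in Infesol 15 from 15 days pci. Tumour ROIs were thresholded on mCherry/reference fluorescence (signal/background 2). PLI signal was expressed as effective and decay-corrected 177Lu activity.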

[3] = Body weight monitoring in treated mice; conditions: doxorubicin 6.9 µmol/kg, AN-238 0.2 µmol/kg, [^177Lu]Lu-DOTATATE 80 MBq/animal
Procedure, shortened: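 Mice carrying growing MPC-mCherry tumours (5 ± 3 mm diameter) were grouped by similar mean tumour volume and randomly assigned to control or therapy; treatment began 15 days pci. Test compounds in Infesol 15 given via tail vein at 0.3 mL/30 g body weight. Three independent experiments followed an identical protocol, with data pooled.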

[^177Lu]Lu-DOTA-(Tyr^3)octreotate [[^177Lu]Lu-DOTATATE]
fold more effective in reducing overall renal monoamine excretion compared to doxorubicin and AN-238 ([1]; 14-28 days pci): 2 fold
DAred, reduction of renal dopamine excretion [14-28 days pci] [1]: 97.2 ± 0.9 %
NEred, reduction of renal norepinephrine excretion [14-28 days pci] [1]: 99.6 ± 1.9 %
NMNred, reduction of renal normetanephrine excretion [14-28 days pci] [1]: 100 ± 0.7 %
half-life of effective ^177Lu activity in tumors [2]: 48 h

COc1cccc2c1C(=O)c1c(O)c3c(c(O)c1C2=O)C[C@@](O)(C(=O)CO)C[C@@H]3O[C@H]1C[C@H](N)[C@H](O)[C@H](C)O1 [doxorubicin, doxorubicin hydrochloride]
DAred, reduction of renal dopamine excretion [14-28 days pci] [1]: 31.5 ± 11.3%
NEred, reduction of renal norepinephrine excretion [14-28 days pci] [1]: 74.8 ± 7.5 %
NMNred, reduction of renal normetanephrine excretion [14-28 days pci] [1]: 77.3 ± 5.1 %
body weight change after treatment [3]: tended to decrease immediately
